Results on two compounds are retold here after article PMC5995301 (International Journal of Nanomedicine, 2018).

Data set [1] has as its system human lung carcinoma (A549) cells. Description: In vitro cytotoxic effect. The format is cell-based. An outline of the steps:
(§1)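 Cells were seeded at 5×10^3 cells/well and grown 24 h at 37°C. LLC cells were grown in DMEM with 10% FBS and A549 cells in RPMI with 10% FBS. Cells were exposed to serially diluted test compound at 0.01–10 μg/mL PMX-equivalent for 48 h. WST-8 (CCK-8) was added for 2 h and absorbance read at 450 nm. Viability is % of untreated cells; mean ± SD, n=6.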

The nature of data set [2]: In vivo pharmacokinetic study in rats. The following applies: Sprague Dawley, rat, plasma, po, 20 mg/kg.
A short description of data set [3]: Parallel artificial membrane permeability assay. The data set is classed as in vitro ADME. The note with it: PAMPA, pH 6.8. An outline of the steps: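 Donor wells held test compound diluted in PBS pH 6.8 to 200 μg/mL PMX-equivalent; acceptor wells held PBS pH 6.8. Plates were incubated 5 h at room temperature, then donor and acceptor were both sampled. Permeated PMX was quantified by HPLC at 254 nm.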
On the technique in general: The PAMPA barrier holds no transporters, so it reflects passive diffusion.

A further data set concerns LLC tumor-bearing mice. The data set is described as follows: In vivo tumor growth inhibition in LLC tumor-bearing mice. Details: species or system C57BL/6 mice. An outline of the steps: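 Female C57BL/6 mice (20–25 g) received 1×10^6 LLC cells in 100 μL PBS pH 7.4 subcutaneously in the flank. At 80–100 mm3, mice were randomised into groups of 10 (untreated, oral daily, or IV once-weekly 20 mg/kg PMX in water). Oral groups were fasted 4 h before and 2 h after dosing. Calipers measured tumors every 3 days for 21 days; volume = a2×b×0.52. Mean ± SD, n=10.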

Another data set relates to LLC cells. Description: In vitro wound-healing assay, LLC cells. The note with it: equivalent to 0.5 μg/mL (0.84 μM) PMX, 48 h. The format is cell-based. The method, boiled down:
(§2)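 Cells were plated at 3×10^4 cells/well on collagen-coated plates, LLC in DMEM and A549 in RPMI, each with 10% FBS. They were grown 48 h at 37°C to near-confluence. A wound maker scratched the monolayer, which was washed twice with PBS pH 7.4. Cells were then exposed to test compound at 0.01–10 μg/mL PMX-equivalent for 48 h at 37°C. Phase-contrast images every 12 h; automated edge-detection mask gave the area.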

The subject of another data set is A549 cells. Description: In vitro wound-healing assay, A549 cells. The format is cell-based, human. The note with it: 48 h. An outline of the steps: as §2
A further data set in a line: In vitro drug release. The data set is classed as physicochemical. The note with it: basket 100 rpm.
Data set [4] relates to Lewis lung carcinoma (LLC) cells. The data set is described as follows: In vitro cytotoxic effect. The note with it: 48 h, read-out: Cell viability. The format is cell-based. The method, boiled down: as §1
Data set [5] in a line: In vitro permeability across a Caco-2 cell monolayer. The data set is classed as in vitro ADME. The following applies: human. The method, boiled down: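 Caco-2 monolayers were grown on Transwell inserts (0.4 μm pores, 1.12 cm2). Test compound was applied. Transported samples were filtered (0.45 μm PVDF), and drug in them was quantified by HPLC-UV. The apparent permeability coefficient was calculated from the transported amount.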
(Caco-2 monolayers are a common model of the intestinal barrier.)

The mark [6] stands for this setting: once-weekly IV 20 mg/kg PMX, 3 weeks.

Regarding “2-hydroxypropyl-beta-cyclodextrin [HP-beta-CD]”, in data set [1] (A549 cells, excipient alone, amount matching the same molar concentration of PMX), the “Cell viability after the addition of excipient alone” value is over 80%.

`Nc1nc2[nH]cc(CCc3ccc(C(=O)N[C@@H](CCC(=O)O)C(=O)O)cc3)c2c(=O)[nH]1` [PMX, N-[4-[2-(2-amino-3,4-dihydro-4-oxo-7H-pyrrolo[2,3-d]pyrimidin-5-yl)-ethyl]-benzoyl]-L-glutamic acid]: the half-life (usually the time needed for the level to fall by half in the phase considered) in data set [2] was 7.03 ± 1.61 h. In [3], the Papp (usually a coefficient for how fast a substance crosses the barrier) at 5 h, 200 μg/mL came out at 0.665 ± 0.207 ×10⁻⁶ cm/s. The “Reduction in tumor volume and mass vs control mice” value in the data set on LLC tumor-bearing mice (once-a-day oral 20 mg/kg PMX in water, 21 days) was “did not show significant reductions in the tumor volume and mass”. In addition, in the data set on LLC tumor-bearing mice (setting [6]), the “Tumor volume lower than control group” value is 49% and the “Tumor volume lower than oral PMX group” value is given as 46%. Moreover, in the data set with LLC cells, the Relative wound recovery is 57.5%±5.76%. In addition, the “Inhibition of cell proliferation/migration, fold higher than control cells” value with A549 cells (equivalent to 0.5 μg/mL (0.84 μM) PMX) is 1.28 fold. In addition, the Wound recovery rate with A549 cells (equivalent to 1 μg/mL (1.67 μM) PMX) is on record as 54.0%±5.09%. The “Drug dissolved within 15 min” value in “In vitro drug release” (0.1 N HCl pH 1.2, 37°C) is recorded as “More than 90%”. The “Drug released within 15 min” value in “In vitro drug release” (phosphate buffer pH 6.8, 37°C) was “More than 90%”. For the same compound, in data set [4], the viability – broadly, the share of living cells, or the viability signal relative to a control – at 0.08 µM was under 80%; the viability at 0.84 µM was found to be 45.4%; the viability at 5 µg/mL came to 29.8%. Moreover, the apparent permeability (Papp) at 5 h, 100 μg/mL in [5] turned out to be 0.498 ± 0.096 ×10⁻⁶ cm/s. For the same compound, the viability at 8.37 µM in data set [1] (Homo sapiens, A549, 48 h, read-out: Cell viability) stood at 52.2%.
